Assay results taken from ChEMBL document CHEMBL2440018 (J Med Chem, 2013).
Active and inactive are the calls of the source. The calls are words filed in the database; no cut-off is given here.

Tests used:
[1] = test system: Plasma; assay: Elimination half life in C57Bl/6J mouse plasma at 25 mg/kg, sc; format: ADME, organism-based; parameters: dose 25 mg/kg, route subcutaneous; details: in vivo
In short: (§1)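 Mice were dosed sc once at 25 mg/kg; plasma and perfused brain (n = 3 per time point) were quantified by UPLC/ESI-MRM. AUC0-last came from the mean concentration-time curve by the trapezoidal rule, and AUC0-∞ = AUC0-last + Clast/k. α and β half-lives came from linear regression on the linear portion of the concentration-time data, with t1/2 = ln2/k.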

[2] = test system: Plasma; assay: AUC (0 to infinity) in C57Bl/6J mouse plasma at 25 mg/kg, sc; format: ADME, organism-based; parameters: time infinity, dose 25 mg/kg, route subcutaneous; details: in vivo; in short: as §1
[3] = test system: Plasma; assay: Plasma concentration in C57Bl/6J mouse at 25 mg/kg, sc measured at 10 mins by reversed phase UPLC/ESI-MRM analysis; format: ADME, organism-based; parameters: dose 25 mg/kg, route subcutaneous; details: in vivo
In short: (§2)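 Female C57Bl/6J mice (6–8 weeks, 16–19 g) received a single 100 µL sc dose equivalent to 25 mg/kg, in 10% DMSO/25% Tween 80/65% water or 80% propylene glycol/20% DMSO. Terminal heparinised vena cava blood gave plasma, and saline-perfused whole brain was taken; n = 3 per time point. Acetonitrile extracts with internal standard were run by UPLC/ESI-MRM against matrix calibration curves, linear 0.05–5 µM.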

[4] = target: Stromelysin-1 (Homo sapiens) (UniProt P08254); assay: Inhibition of human recombinant MMP-3 catalytic domain at 50 uM by fluorescence spectrophotometric analysis relative to control
[5] = target: T1, Matrix metalloproteinase-9 (Homo sapiens, UniProt P14780); assay: Inhibition of human recombinant MMP-9 catalytic domain using MOCAcPLGLA2pr(Dnp)AR-NH2 as substrate at 50 uM by fluorescence spectrophotometric analysis relative to control
[6] = target: MMP-2/MMP-14 (Homo sapiens) (UniProt P50281+P08253); assay: Selectivity ratio of Ki for human recombinant MMP-14 catalytic domain to Ki for human recombinant MMP-2
[7] = Plasma concentration in C57Bl/6J mouse at 25 mg/kg, sc measured at 5 hrs by reversed phase UPLC/ESI-MRM analysis; format: ADME, organism-based; parameters: dose 25 mg/kg, route subcutaneous; in short: as §2
[8] = test system: Brain; assay: Drug uptake in C57Bl/6J mouse brain measured per mg of tissue at 25 mg/kg, sc measured at 5 hrs by reversed phase UPLC/ESI-MRM analysis; format: ADME, organism-based; parameters: dose 25 mg/kg, route subcutaneous; details: in vivo; in short: as §2
[9] = test system: Brain; assay: Drug uptake in C57Bl/6J mouse brain at 25 mg/kg, sc measured at 10 mins by reversed phase UPLC/ESI-MRM analysis; format: ADME, organism-based; parameters: dose 25 mg/kg, route subcutaneous; details: in vivo; in short: as §2
[10] = test system: Brain; assay: AUC (0 to last) in C57Bl/6J mouse brain at 25 mg/kg, sc; format: ADME, organism-based; parameters: dose 25 mg/kg, route subcutaneous; details: in vivo; in short: as §1
[11] = Ratio of AUC in brain to plasma in C57Bl/6J mouse at 25 mg/kg, sc; format: ADME, organism-based; parameters: dose 25 mg/kg, route subcutaneous; details: brain and plasma, read-out: Ratio AUC
[12] = Primary phase half life in C57Bl/6J mouse brain at 25 mg/kg, sc; format: ADME, organism-based; parameters: dose 25 mg/kg, route subcutaneous; details: read-out: alphat1/2; in short: as §1
[13] = target: T2, Matrix metalloproteinase-14 (Homo sapiens, UniProt P50281); assay: Inhibition of human recombinant MMP-14 catalytic domain using MOCAcPLGLA2pr(Dnp)AR-NH2 as substrate at 50 uM by fluorescence spectrophotometric analysis relative to control
[14] = target: T3, Interstitial collagenase (Homo sapiens) (UniProt P03956); assay: Inhibition of human recombinant MMP-1 catalytic domain at 50 uM by fluorescence spectrophotometric analysis relative to control
T3 sequence (whole entry): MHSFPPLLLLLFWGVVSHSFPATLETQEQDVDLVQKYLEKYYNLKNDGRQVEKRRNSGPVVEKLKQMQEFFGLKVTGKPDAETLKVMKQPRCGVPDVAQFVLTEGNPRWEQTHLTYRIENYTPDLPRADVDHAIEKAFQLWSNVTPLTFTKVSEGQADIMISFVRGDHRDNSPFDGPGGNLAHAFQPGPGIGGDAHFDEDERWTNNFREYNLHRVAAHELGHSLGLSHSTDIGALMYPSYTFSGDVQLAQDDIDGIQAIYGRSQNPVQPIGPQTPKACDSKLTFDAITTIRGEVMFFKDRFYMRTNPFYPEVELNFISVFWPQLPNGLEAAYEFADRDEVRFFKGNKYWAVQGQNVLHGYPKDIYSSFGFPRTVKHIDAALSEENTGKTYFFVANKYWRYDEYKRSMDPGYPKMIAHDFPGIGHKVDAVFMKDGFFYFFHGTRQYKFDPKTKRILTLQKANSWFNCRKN

[15] = target: MMP-2/MMP-9 (Homo sapiens) (UniProt P08253+P14780); assay: Selectivity ratio of Ki for human recombinant MMP-9 catalytic domain to Ki for human recombinant MMP-2
[16] = test system: Brain; assay: Elimination half life in C57Bl/6J mouse brain at 25 mg/kg, sc; format: ADME, organism-based; parameters: dose 25 mg/kg, route subcutaneous; details: in vivo; in short: as §1
[17] = test system: Brain; assay: Metabolic stability in C57Bl/6J mouse brain assessed as formation of ND-322 at 25 mg/kg, sc measured at 10 to 300 mins; format: ADME, organism-based; parameters: dose 25 mg/kg, route subcutaneous; details: in vivo; in short: as §2
[18] = target: T4, Matrilysin (Homo sapiens) (UniProt P09237); assay: Inhibition of human recombinant MMP-7 at 50 uM by fluorescence spectrophotometric analysis relative to control
T4 sequence (whole entry): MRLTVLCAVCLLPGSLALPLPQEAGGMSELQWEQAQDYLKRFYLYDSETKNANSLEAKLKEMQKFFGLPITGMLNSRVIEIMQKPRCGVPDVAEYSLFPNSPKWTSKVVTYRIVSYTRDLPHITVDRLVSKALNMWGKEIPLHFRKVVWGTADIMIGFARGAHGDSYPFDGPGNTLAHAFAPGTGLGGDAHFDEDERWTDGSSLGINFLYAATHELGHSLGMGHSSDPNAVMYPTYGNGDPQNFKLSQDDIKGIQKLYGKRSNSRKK

[19] = test system: Liver; assay: Half life in rat liver S9 fraction at 10 uM by reversed-phase UPLC/ESI-MRM analysis; format: ADME, subcellular; details: s9, 10 µM
In short: (§3)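 Male rat liver S9 (1.0 mg) with 0.5 mM NADPH and 10 µM compound (both final) in 50 mM potassium phosphate, pH 7.4, at 37 °C, sampled over time. Aliquots were stopped with acetonitrile containing internal standard, and the supernatant was run by UPLC/ESI-MRM. Half-lives used first-order kinetics on peak-area ratios to internal standard.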

[20] = target: 72 kDa type IV collagenase (Homo sapiens, UniProt P08253); assay: Inhibition of human recombinant MMP-2 using MOCAcPLGLA2pr(Dnp)AR-NH2 as substrate by fluorescence spectrophotometric analysis
[21] = test system: Plasma; assay: AUC (0 to last) in C57Bl/6J mouse plasma at 25 mg/kg, sc; format: ADME, organism-based; parameters: time 0 - last, dose 25 mg/kg, route subcutaneous; details: in vivo; in short: as §1
[22] = test system: Brain; assay: AUC (0 to infinity) in C57Bl/6J mouse brain at 25 mg/kg, sc; format: ADME, organism-based; parameters: time infinity, dose 25 mg/kg, route subcutaneous; details: in vivo; in short: as §1
[23] = species: Homo sapiens; assay: Selectivity ratio of Ki for human recombinant MMP-8 catalytic domain to Ki for human recombinant MMP-2
[24] = test system: Plasma; assay: Metabolic stability in C57Bl/6J mouse plasma assessed as formation of ND-322 at 25 mg/kg, sc measured at 10 to 300 mins; format: ADME, organism-based; parameters: dose 25 mg/kg, route subcutaneous; details: in vivo; in short: as §2
[25] = Primary phase half life in C57Bl/6J mouse plasma at 25 mg/kg, sc; format: ADME, organism-based; parameters: dose 25 mg/kg, route subcutaneous; details: read-out: alphat1/2; in short: as §1
[26] = target: Neutrophil collagenase (Homo sapiens, UniProt P22894); assay: Inhibition of human recombinant MMP-8 catalytic domain using […] as substrate by fluorescence spectrophotometric analysis
[27] = target: T2, Matrix metalloproteinase-14; assay: Inhibition of human recombinant MMP-14 catalytic domain using MOCAcPLGLA2pr(Dnp)AR-NH2 as substrate by fluorescence spectrophotometric analysis
[28] = test system: Liver; assay: Metabolic stability in rat liver S9 fraction assessed as formation of 4-(4-(thiiran-2-ylmethylsulfonyl)phenoxy)phenol after 5 mins by reversed-phase LC/MS analysis; format: ADME, subcellular; details: s9, 5 min
In short: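 Male rat liver S9 (1.0 mg) incubated with 10 μM compound (final) and 0.5 mM NADPH (final) in 50 mM potassium phosphate, pH 7.4, 37 °C. Aliquots taken at several time points. Reactions quenched with one volume acetonitrile containing internal standard, centrifuged, supernatant run on reversed-phase UPLC/ESI-MRM. Quantified by peak area ratio to internal standard.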

[29] = target: Stromelysin-1 (Homo sapiens) (UniProt P08254); assay: Inhibition of human recombinant MMP-3 catalytic domain at 30 uM by fluorescence spectrophotometric analysis relative to control
[30] = target: T1, Matrix metalloproteinase-9; assay: Inhibition of human recombinant MMP-9 catalytic domain using MOCAcPLGLA2pr(Dnp)AR-NH2 as substrate by fluorescence spectrophotometric analysis
[31] = test system: Liver; assay: Metabolic stability in rat liver S9 fraction assessed as formation of 4-(4-(thiiran-2-ylmethylsulfonyl)phenoxy)aniline at 50 uM after 30 mins by reversed-phase LC/MS analysis; format: ADME, subcellular; details: s9, 0.5 h
In short: (§4)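 50 µM compound was incubated with rat liver S9 (1.0 mg) and 0.5 mM NADPH in 50 mM potassium phosphate, pH 7.4, at 37 °C for 30 min. The reaction was stopped with one volume of acetonitrile and centrifuged. Metabolites in the supernatant were identified by reversed-phase LC/ESI-QTOF mass spectrometry.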

[32] = test system: Liver; assay: Metabolic stability in rat liver S9 fraction assessed as formation of {4-[4-(1-Oxo-1lambda4-thiiran-2-ylmethanesulfonyl)-phenoxy]-phenyl}-carbamic acid methyl ester at 50 uM after 30 mins by reversed-phase LC/MS analysis; format: ADME, subcellular; details: s9, 0.5 h; in short: as §4
[33] = test system: Liver; assay: Metabolic stability in rat liver S9 fraction assessed as formation of 4-(4-(methoxycarbonylamino)phenoxy)benzenesulfinic acid at 50 uM after 30 mins by reversed-phase LC/MS analysis; format: ADME, subcellular; details: s9, 0.5 h; in short: as §4
[34] = test system: Liver; assay: Elimination half life in rat liver S9 fraction at 10 uM by reversed-phase UPLC/ESI-MRM analysis; format: ADME, subcellular; details: s9, 10 µM; in short: as §3
[35] = test system: Liver; assay: Primary phase half life in rat liver S9 fraction at 10 uM by reversed-phase UPLC/ESI-MRM analysis; format: ADME, subcellular; details: s9, 10 µM; in short: as §3

Sequence of 72 kDa type IV collagenase (P08253 whole entry): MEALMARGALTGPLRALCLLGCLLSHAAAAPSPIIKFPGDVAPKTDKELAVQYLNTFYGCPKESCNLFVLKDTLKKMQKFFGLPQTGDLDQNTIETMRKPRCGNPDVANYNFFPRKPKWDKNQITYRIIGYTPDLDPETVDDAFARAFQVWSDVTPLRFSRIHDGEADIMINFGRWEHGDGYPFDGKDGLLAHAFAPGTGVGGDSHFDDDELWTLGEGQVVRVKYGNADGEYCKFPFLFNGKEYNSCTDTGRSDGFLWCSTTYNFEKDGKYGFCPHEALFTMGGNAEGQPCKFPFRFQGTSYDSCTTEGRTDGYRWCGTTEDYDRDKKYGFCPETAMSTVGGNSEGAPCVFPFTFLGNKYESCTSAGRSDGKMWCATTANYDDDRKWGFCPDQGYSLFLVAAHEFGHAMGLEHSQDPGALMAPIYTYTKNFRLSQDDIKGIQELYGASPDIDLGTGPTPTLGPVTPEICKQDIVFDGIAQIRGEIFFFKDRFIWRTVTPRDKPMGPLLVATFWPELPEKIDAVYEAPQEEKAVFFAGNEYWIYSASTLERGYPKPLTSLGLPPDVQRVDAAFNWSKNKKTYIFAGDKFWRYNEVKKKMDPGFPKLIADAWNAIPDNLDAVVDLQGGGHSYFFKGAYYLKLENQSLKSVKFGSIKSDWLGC
T1 sequence (P14780 whole entry, the tested form may be a part): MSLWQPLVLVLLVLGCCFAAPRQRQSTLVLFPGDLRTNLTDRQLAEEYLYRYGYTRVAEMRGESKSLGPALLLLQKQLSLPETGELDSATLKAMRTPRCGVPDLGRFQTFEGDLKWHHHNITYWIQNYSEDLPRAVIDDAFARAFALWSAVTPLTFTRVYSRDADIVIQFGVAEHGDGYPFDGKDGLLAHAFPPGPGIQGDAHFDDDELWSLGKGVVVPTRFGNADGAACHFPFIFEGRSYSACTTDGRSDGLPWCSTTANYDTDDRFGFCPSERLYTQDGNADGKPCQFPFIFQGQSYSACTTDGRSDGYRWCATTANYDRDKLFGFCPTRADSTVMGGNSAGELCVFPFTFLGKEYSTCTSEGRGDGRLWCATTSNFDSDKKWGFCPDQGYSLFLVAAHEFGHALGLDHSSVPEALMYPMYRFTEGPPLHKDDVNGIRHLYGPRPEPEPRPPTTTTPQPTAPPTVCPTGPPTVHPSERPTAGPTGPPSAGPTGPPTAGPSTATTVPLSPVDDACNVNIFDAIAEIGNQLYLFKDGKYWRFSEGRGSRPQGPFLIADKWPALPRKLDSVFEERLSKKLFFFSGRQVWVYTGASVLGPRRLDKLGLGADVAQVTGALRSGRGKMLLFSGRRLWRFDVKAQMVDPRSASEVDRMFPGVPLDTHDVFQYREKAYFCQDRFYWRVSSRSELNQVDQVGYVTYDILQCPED
Sequence of Neutrophil collagenase (P22894 whole entry, the tested form may be a part): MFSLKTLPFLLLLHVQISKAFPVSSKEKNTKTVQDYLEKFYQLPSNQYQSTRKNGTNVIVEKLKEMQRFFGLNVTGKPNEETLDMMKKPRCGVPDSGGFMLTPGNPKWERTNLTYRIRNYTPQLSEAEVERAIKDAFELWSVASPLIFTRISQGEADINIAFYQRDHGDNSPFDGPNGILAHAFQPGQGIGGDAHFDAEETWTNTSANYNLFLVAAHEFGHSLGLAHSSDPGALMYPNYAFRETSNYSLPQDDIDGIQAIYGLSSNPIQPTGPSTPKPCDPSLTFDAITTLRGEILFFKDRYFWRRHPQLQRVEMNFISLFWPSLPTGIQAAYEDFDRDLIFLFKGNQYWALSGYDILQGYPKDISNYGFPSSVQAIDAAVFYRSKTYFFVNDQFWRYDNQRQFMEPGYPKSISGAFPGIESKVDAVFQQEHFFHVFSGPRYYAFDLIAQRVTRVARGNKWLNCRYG

CCNC(=O)Nc1ccc(Oc2ccc(S(=O)(=O)CC3CS3)cc2)cc1 (stereo unspecified)
beta t1/2 [1]: 61.9 min | AUC [2]: 187 µM·min | Drug uptake [3]: Active | inhibition [4]: inactive | inhibition [5]: 28% | Ratio Ki [6]: 20 | concentration at 5 h [7]: 70.4 nM | Drug uptake [8]: 0.0133 pmol | Drug uptake [9]: Active | AUClast [10]: 9.86 pmol·min/mg | Kp [11]: 0.0738 | half-life [12]: 18.2 min | inhibition [13]: 17% | inhibition [14]: inactive | Ratio Ki [15]: 20 | beta t1/2 [16]: 204 min | Stability [17]: Stable | inhibition [18]: 7% | t1/2 [19]: 40.7 min | Ki [20]: 440 nM | AUClast [21]: 181 µM·min | AUC [22]: 13.8 pmol·min/mg | Ratio Ki [23]: 20 | Stability [24]: Stable | half-life [25]: 8.38 min | Ki [26]: 17 µM

CCOC(=O)Oc1ccc(Oc2ccc(S(=O)(=O)CC3CS3)cc2)cc1 (stereo unspecified)
inhibition [4]: 39% | inhibition [14]: inactive | Ratio Ki [15]: 2 | inhibition [18]: 9% | Ki [27]: 2700 nM | Ki [20]: 230 nM | Stability [28]: Unstable

COC(=O)Oc1ccc(Oc2ccc(S(=O)(=O)CC3CS3)cc2)cc1 (stereo unspecified)
inhibition [14]: 7% | Ratio Ki [15]: 2 | inhibition [29]: 31% | inhibition [18]: 11% | Ki [27]: 2400 nM | Ki [20]: 160 nM | Ki [30]: 230 nM

COC(=O)Nc1ccc(Oc2ccc(S(=O)(=O)CC3CS3)cc2)cc1 (stereo unspecified)
inhibition [4]: 38% | Stability [31]: Unstable | Stability [32]: Unstable | Stability [33]: Unstable | inhibition [14]: inactive | Ratio Ki [15]: 2 | inhibition [18]: inactive | t1/2 [19]: 17.6 min | Ki [27]: 2600 nM | Ki [20]: 50 nM

CC(C)NC(=O)Oc1ccc(Oc2ccc(S(=O)(=O)CC3CS3)cc2)cc1 (stereo unspecified)
inhibition [4]: 3% | inhibition [5]: 22% | Ratio Ki [6]: 20 | inhibition [13]: 30% | inhibition [14]: inactive | Ratio Ki [15]: 20 | inhibition [18]: inactive | Ki [20]: 690 nM | Ratio Ki [23]: 20

Nc1ccc(Oc2ccc(S(=O)(=O)CC3CS3)cc2)cc1 (stereo unspecified)
beta t1/2 [34]: 59 min | alphat1/2 [35]: 14 min
